According to ChEMBL document CHEMBL4689842, “EUbOPEN Chemogenomics Library wave 1” (2021):

What was measured:
Assay type in all cases: toxicity, cell-based
Fibroblast = assay: Incucyte cell viability with human fibroblast; settings: 10 µM, compound concentration 10 uM; also: filed as whole numbers so only -1 and 0 and 1 occur
U2OS [1] = assay: Incucyte cell viability with U2OS; settings: human, 10 µM, compound concentration 10 uM; also: filed as whole numbers so only -1 and 0 and 1 occur
U2OS [2] = assay: Multiplex assay against U2OS; settings: human
In short: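 Imaging took place on a CQ1 microscope at 37°C and 5% CO2 once compound had been added to live cells stained at seeding with Hoechst33342, BioTracker Green Microtubule Cytoskeleton Dye, MitoTracker Red and Annexin V Alexa Fluor 680. CellPathfinder machine-learning gating classed cells as Hoechst high-intensity objects or normal cells, classed normal cells as having healthy, pyknosed or fragmented nuclei, and classed pyknosed cells as mitotic or apoptotic. Tubulin, mitochondrial-mass and membrane-permeability phenotypes are per cents of the healthy-nucleus cells.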

HEK-293T = assay: Incucyte cell viability with HEK293T; settings: human, 10 µM, compound concentration 10 uM; also: filed as whole numbers so only -1 and 0 and 1 occur
[3] = 0 h, replicate number 2, timepoint 0 hours
[4] = 6 h, replicate number 1, timepoint 6 hours
[5] = 12 h, replicate number 1, timepoint 12 hours
[6] = 18 h, replicate number 1, timepoint 18 hours
[7] = 24 h, replicate number 1, timepoint 24 hours
[8] = 0 h, replicate number 1, timepoint 0 hours
[9] = 12 h, 1 µM, compound concentration 1 uM, replicate 1
[10] = 12 h, 1 µM, compound concentration 1 uM, replicate 2
[11] = 12 h, 10 µM, compound concentration 10 uM, replicate 1
[12] = 12 h, 10 µM, compound concentration 10 uM, replicate 2
[13] = 24 h, 1 µM, compound concentration 1 uM, replicate 1
[14] = 24 h, 1 µM, compound concentration 1 uM, replicate 2
[15] = 24 h, 10 µM, compound concentration 10 uM, replicate 1
[16] = 24 h, 10 µM, compound concentration 10 uM, replicate 2

SMILES: CCOC(=O)CCNc1cc(N2CCc3ccccc3CC2)nc(-c2ccccn2)n1
- Growth Rate (Fibroblast; [3]): 0
- Growth Rate (Fibroblast; [4]): 1
- Growth Rate (Fibroblast; [5]): 1
- Growth Rate (Fibroblast; [6]): 1
- Growth Rate (Fibroblast; [7]): 1
- Growth Rate (U2OS [1]; [8]): 0
- Growth Rate (U2OS [1]; [3]): 1
- Growth Rate (U2OS [1]; [4]): 0
- Growth Rate (U2OS [1]; [5]): 0
- Growth Rate (U2OS [1]; [6]): 0
- Growth Rate (U2OS [1]; [7]): 0
- Population Apoptotic (%) (U2OS [2]; [9]): 37%
- Population Fragmented Nuclei (%) (U2OS [2]; [9]): 7%
- Population Healthy Nuclei (%) (U2OS [2]; [9]): 85%
- Population Hoechst High Intensity Objects (%) (U2OS [2]; [9]): 3%
- Population Membrane Permeable-Phenotype (%) (U2OS [2]; [9]): 14%
- Population Mitochondria Different-Phenotype (%) (U2OS [2]; [9]): 40%
- Population Mitotic Cells (%) (U2OS [2]; [9]): 62%
- Population Normal (%) (U2OS [2]; [9]): 96%
- Population Pyknosed Nuclei (%) (U2OS [2]; [9]): 6%
- Population Tubulin-Different-Phenotype (%) (U2OS [2]; [9]): 30%
- Total Cell Count (U2OS [2]; [9]): 244
- Population Apoptotic (%) (U2OS [2]; [10]): 45%
- Population Fragmented Nuclei (%) (U2OS [2]; [10]): 4%
- Population Healthy Nuclei (%) (U2OS [2]; [10]): 86%
- Population Hoechst High Intensity Objects (%) (U2OS [2]; [10]): 8%
- Population Membrane Permeable-Phenotype (%) (U2OS [2]; [10]): 13%
- Population Mitochondria Different-Phenotype (%) (U2OS [2]; [10]): 27%
- Population Mitotic Cells (%) (U2OS [2]; [10]): 54%
- Population Normal (%) (U2OS [2]; [10]): 91%
- Population Pyknosed Nuclei (%) (U2OS [2]; [10]): 9%
- Population Tubulin-Different-Phenotype (%) (U2OS [2]; [10]): 23%
- Total Cell Count (U2OS [2]; [10]): 141
- Population Apoptotic (%) (U2OS [2]; [11]): 46%
- Population Fragmented Nuclei (%) (U2OS [2]; [11]): 7%
- Population Healthy Nuclei (%) (U2OS [2]; [11]): 82%
- Population Hoechst High Intensity Objects (%) (U2OS [2]; [11]): 5%
- Population Membrane Permeable-Phenotype (%) (U2OS [2]; [11]): 11%
- Population Mitochondria Different-Phenotype (%) (U2OS [2]; [11]): 32%
- Population Mitotic Cells (%) (U2OS [2]; [11]): 53%
- Population Normal (%) (U2OS [2]; [11]): 94%
- Population Pyknosed Nuclei (%) (U2OS [2]; [11]): 10%
- Population Tubulin-Different-Phenotype (%) (U2OS [2]; [11]): 34%
- Total Cell Count (U2OS [2]; [11]): 133
- Population Apoptotic (%) (U2OS [2]; [12]): 40%
- Population Fragmented Nuclei (%) (U2OS [2]; [12]): 3%
- Population Healthy Nuclei (%) (U2OS [2]; [12]): 92%
- Population Hoechst High Intensity Objects (%) (U2OS [2]; [12]): 9%
- Population Membrane Permeable-Phenotype (%) (U2OS [2]; [12]): 9%
- Population Mitochondria Different-Phenotype (%) (U2OS [2]; [12]): 29%
- Population Mitotic Cells (%) (U2OS [2]; [12]): 60%
- Population Normal (%) (U2OS [2]; [12]): 90%
- Population Pyknosed Nuclei (%) (U2OS [2]; [12]): 3%
- Population Tubulin-Different-Phenotype (%) (U2OS [2]; [12]): 26%
- Total Cell Count (U2OS [2]; [12]): 126
- Population Apoptotic (%) (U2OS [2]; [13]): 33%
- Population Fragmented Nuclei (%) (U2OS [2]; [13]): 5%
- Population Healthy Nuclei (%) (U2OS [2]; [13]): 91%
- Population Hoechst High Intensity Objects (%) (U2OS [2]; [13]): 1%
- Population Membrane Permeable-Phenotype (%) (U2OS [2]; [13]): 11%
- Population Mitochondria Different-Phenotype (%) (U2OS [2]; [13]): 36%
- Population Mitotic Cells (%) (U2OS [2]; [13]): 66%
- Population Normal (%) (U2OS [2]; [13]): 98%
- Population Pyknosed Nuclei (%) (U2OS [2]; [13]): 3%
- Population Tubulin-Different-Phenotype (%) (U2OS [2]; [13]): 36%
- Total Cell Count (U2OS [2]; [13]): 264
- Population Apoptotic (%) (U2OS [2]; [14]): 16%
- Population Fragmented Nuclei (%) (U2OS [2]; [14]): 8%
- Population Healthy Nuclei (%) (U2OS [2]; [14]): 87%
- Population Hoechst High Intensity Objects (%) (U2OS [2]; [14]): 10%
- Population Membrane Permeable-Phenotype (%) (U2OS [2]; [14]): 10%
- Population Mitochondria Different-Phenotype (%) (U2OS [2]; [14]): 28%
- Population Mitotic Cells (%) (U2OS [2]; [14]): 83%
- Population Normal (%) (U2OS [2]; [14]): 89%
- Population Pyknosed Nuclei (%) (U2OS [2]; [14]): 4%
- Population Tubulin-Different-Phenotype (%) (U2OS [2]; [14]): 23%
- Total Cell Count (U2OS [2]; [14]): 146
- Population Apoptotic (%) (U2OS [2]; [15]): 64%
- Population Fragmented Nuclei (%) (U2OS [2]; [15]): 7%
- Population Healthy Nuclei (%) (U2OS [2]; [15]): 83%
- Population Hoechst High Intensity Objects (%) (U2OS [2]; [15]): 5%
- Population Membrane Permeable-Phenotype (%) (U2OS [2]; [15]): 7%
- Population Mitochondria Different-Phenotype (%) (U2OS [2]; [15]): 37%
- Population Mitotic Cells (%) (U2OS [2]; [15]): 35%
- Population Normal (%) (U2OS [2]; [15]): 94%
- Population Pyknosed Nuclei (%) (U2OS [2]; [15]): 8%
- Population Tubulin-Different-Phenotype (%) (U2OS [2]; [15]): 13%
- Total Cell Count (U2OS [2]; [15]): 181
- Population Apoptotic (%) (U2OS [2]; [16]): 81%
- Population Fragmented Nuclei (%) (U2OS [2]; [16]): 4%
- Population Healthy Nuclei (%) (U2OS [2]; [16]): 88%
- Population Hoechst High Intensity Objects (%) (U2OS [2]; [16]): 7%
- Population Membrane Permeable-Phenotype (%) (U2OS [2]; [16]): 8%
- Population Mitochondria Different-Phenotype (%) (U2OS [2]; [16]): 36%
- Population Mitotic Cells (%) (U2OS [2]; [16]): 18%
- Population Normal (%) (U2OS [2]; [16]): 92%
- Population Pyknosed Nuclei (%) (U2OS [2]; [16]): 7%
- Population Tubulin-Different-Phenotype (%) (U2OS [2]; [16]): 9%
- Total Cell Count (U2OS [2]; [16]): 165
- Growth Rate (HEK-293T; [8]): 1
- Growth Rate (HEK-293T; [4]): 0
- Growth Rate (HEK-293T; [5]): 0
- Growth Rate (HEK-293T; [6]): 0
- Growth Rate (HEK-293T; [7]): 0
